According to ChEMBL document CHEMBL2396550, “Manzamine A, a marine-derived alkaloid, inhibits accumulation of cholesterol ester in macrophages and suppresses hyperlipidemia and atherosclerosis in vivo” (Bioorg Med Chem, 2013):
Activity calls are given as the source filed them. No cut-off for these calls is given here.

Assays:
MDM [1] = experiment: Antihyperlipidemic activity in human MDM assessed as inhibition of acetylated LDL-induced [3H]-cholesterol ester accumulation at 20 uM after 24 hrs by radioscanner analysis in presence of [3H]-oleate-conjugated BSA; assay type: functional
Method in brief: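 Monocytes were isolated from healthy-volunteer blood on Ficoll, allowed to adhere for 1 h, then differentiated for 7 days into macrophages in DMEM with 10% pooled human serum. The macrophages were incubated for 24 h at 37 °C in 5% CO2 with 50 μg/mL AcLDL, 0.1 mM BSA-conjugated [3H]oleate and 20 μM sample. Cellular lipids were extracted, [3H]CE was separated by TLC, and it was quantified by radioscanner.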

[2] = target: T1, Sterol O-acyltransferase 1 (Homo sapiens, UniProt P35610); experiment: Inhibition of macrophage ACAT (unknown origin)
T1 sequence (P35610 whole entry): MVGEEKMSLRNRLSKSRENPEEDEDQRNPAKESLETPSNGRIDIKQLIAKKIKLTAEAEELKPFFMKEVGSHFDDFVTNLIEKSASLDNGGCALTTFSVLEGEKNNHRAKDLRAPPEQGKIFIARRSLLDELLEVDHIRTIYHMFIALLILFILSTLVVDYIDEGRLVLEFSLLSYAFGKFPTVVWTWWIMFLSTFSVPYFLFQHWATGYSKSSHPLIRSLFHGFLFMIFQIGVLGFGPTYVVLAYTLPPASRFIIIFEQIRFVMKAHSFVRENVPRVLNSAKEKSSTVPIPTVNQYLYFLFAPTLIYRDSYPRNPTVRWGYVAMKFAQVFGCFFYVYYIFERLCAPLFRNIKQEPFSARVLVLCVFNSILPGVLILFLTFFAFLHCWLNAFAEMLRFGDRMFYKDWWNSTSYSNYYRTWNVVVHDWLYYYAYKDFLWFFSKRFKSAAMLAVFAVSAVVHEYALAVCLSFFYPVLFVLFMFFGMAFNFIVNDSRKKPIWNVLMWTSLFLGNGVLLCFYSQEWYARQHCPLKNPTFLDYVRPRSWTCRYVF

[3] = target: T2, Sterol O-acyltransferase 1 (Homo sapiens) (UniProt P35610); experiment: (§1) Non-competitive inhibition of human microsomal ACAT1 overexpressed in CHO cells using [14C]oleoyl-CoA as substrate assessed as formation of cholesteryl [14C]-oleate […]
T2 sequence (whole entry): T1 sequence (P35610 whole entry)

[4] = target: T1, Sterol O-acyltransferase 1; experiment: as §1
MDM [5] = experiment: Inhibition of endocytic [125I]-acetylated LDL uptake in human MDM at 50 uM after 5 hrs; assay type: functional
Method in brief: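 Day-7 HMDMs in DMEM with 3% BSA, incubated 5 h at 37 °C with 125I-AcLDL (50 μg/mL, 600 cpm/ng) plus compound. Degradation was measured as TCA-soluble, AgNO3-cleared medium radioactivity. Cell-associated counts came from 0.1 M NaOH lysates after ice-cold PBS/1% BSA washes and were normalised to protein.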

Mus musculus [6] = experiment: Antiatherosclerotic activity in apoE-deficient C57BL/6 mouse assessed as decrease in plasma triglyceride level at 30 mg/kg/day administered through feeding measured after 80 days relative to control; assay type: functional; design: scale not given: the % may be the effect or the level left
[7] = Cytotoxicity against human MDM assessed as change in cell morphology at 50 uM
MDM [8] = experiment: Effect on ACAT expression in human MDM at 5 to 30 uM after 24 hrs by immunoblot analysis; assay type: functional
Method in brief: (§2)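 HMDMs exposed 24 h to graded compound concentrations, solubilised in 1% Triton X-100, boiled in SDS sample buffer, then N-glycosidase-treated at 37 °C for 24 h. 10 μg protein run on 10% SDS-PAGE and immunoblotted for human ACAT-1, SR-A (E5) or SR-BI, with β-actin reprobe; band density quantified.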

Mus musculus [9] = experiment: Antiatherosclerotic activity in apoE-deficient C57BL/6 mouse assessed as decrease in total plasma cholesterol level at 30 mg/kg/day administered through feeding measured after 80 days relative to control; assay type: functional; design: scale not given: the % may be the effect or the level left
MDM [10] = experiment: Effect on scavenger receptor-A expression in human MDM at 5 to 30 uM after 24 hrs by immunoblot analysis; assay type: functional; method in brief: as §2
MDM [11] = experiment: (§3) Antihyperlipidemic activity in human MDM assessed as inhibition of acetylated LDL-induced [3H]-cholesterol ester accumulation after 24 hrs by radioscanner analysis in presence of [3H]-oleate-conjugated BSA; assay type: functional
Method in brief: (§4)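 Human monocytes from healthy volunteer blood by Ficoll, adhered 1 h, differentiated 7 days in DMEM with 10% pooled human serum. Monolayers incubated 24 h with AcLDL 50 μg/mL plus 0.1 mM [3H]oleate–BSA with or without compound; lipids extracted, [3H]cholesteryl oleate separated by TLC and counted by radioscanner.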

[12] = as §3; assay type: functional; method in brief: as §4
[13] = Cytotoxicity against human MDM assessed as inhibition of acetylated LDL-induced [3H]-triglyceride synthesis at 50 uM after 24 hrs by radioscanner analysis in presence of [3H]-oleate-conjugated BSA
Method in brief: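 HMDMs incubated 24 h with AcLDL 50 μg/mL and 0.1 mM [3H]oleate–BSA with or without compound; extracted lipids assayed for TG-[3H]oleate radioactivity.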

Mus musculus [14] = species: Mus musculus; experiment: (§5) Inhibition of microsomal ACAT in apoE-deficient mouse peritoneal macrophage using [14C]oleoyl-CoA as substrate assessed as formation of cholesteryl [14C]-oleate […] by TLC analysis
[15] = as §5
Mus musculus [16] = experiment: Antiatherosclerotic activity in apoE-deficient C57BL/6 mouse assessed as decrease in plasma LDL cholesterol level at 30 mg/kg/day administered through feeding measured after 80 days relative to control; assay type: functional; design: scale not given: the % may be the effect or the level left
[17] = target: T2, Sterol O-acyltransferase 1 (Homo sapiens); experiment: (§6) Non-competitive inhibition of microsomal ACAT in human MDM using [14C]oleoyl-CoA as substrate assessed as formation of cholesteryl [14C]-oleate […]
[18] = target: T1, Sterol O-acyltransferase 1; experiment: as §6
[19] = Cytotoxicity against human MDM assessed as cell viability at 50 uM after 24 hrs by WST-8 assay
Method in brief: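 HMDMs seeded at 1×10^4 per well, treated with compound; viability read by WST-8 assay.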

Mus musculus [20] = experiment: Antiatherosclerotic activity in apoE-deficient C57BL/6 mouse assessed as decrease in plasma free cholesterol level at 30 mg/kg/day administered through feeding measured after 80 days relative to control; assay type: functional; design: scale not given: the % may be the effect or the level left
MDM [21] = experiment: Effect on scavenger receptor-B1 expression in human MDM at 5 to 30 uM after 24 hrs by immunoblot analysis; assay type: functional; method in brief: as §2
CHO [22] = experiment: Antihyperlipidemic activity in CHO cells overexpressing human ACAT2 assessed as inhibition of [3H]-cholesterol ester accumulation after 24 hrs by radioscanner analysis in presence of [3H]-oleate-conjugated BSA; assay type: functional, cell-based; settings: Cricetulus griseus
Method in brief: (§7)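 CHO cells stably overexpressing human ACAT-1 or ACAT-2, grown in F-12 HAM with 10% FCS and G418 800 μg/mL. Incubated 24 h in medium with 10% FCS, 0.1 mM [3H]oleate–BSA and graded compound concentrations; no AcLDL. Lipids extracted, [3H]CE separated by TLC and counted by radioscanner.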

Mus musculus [23] = experiment: Antiatherosclerotic activity in apoE-deficient C57BL/6 mouse assessed as decrease in atherosclerotic lesion size in aortic sinus at 30 mg/kg/day administered through feeding measured after 80 days by oil red O/hematoxylin staining assay relative to control; assay type: functional; design: scale not given: the % may be the effect or the level left
[24] = tested on: Peritoneal macrophage cell; experiment: (§8) Antihyperlipidemic activity in apoE-deficient mouse peritoneal macrophages assessed as inhibition of acetylated LDL-induced [3H]-cholesterol ester accumulation after 24 hrs by radioscanner analysis in presence of [3H]-oleate-conjugated BSA; assay type: functional, cell-based
Method in brief: (§9)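 Peritoneal macrophages from apoE-deficient mice, cultured in DMEM with 10% pooled human serum, 37 °C, 5% CO2. [3H]CE accumulation after AcLDL loading was measured by the [3H]oleate/TLC method.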

[25] = as §8; assay type: functional, cell-based; settings: Peritoneal macrophage cell; method in brief: as §9
[26] = target: T3, Sterol O-acyltransferase 2 (Homo sapiens, UniProt O75908); experiment: (§10) Non-competitive inhibition of human microsomal ACAT2 overexpressed in CHO cells using [14C]oleoyl-CoA as substrate assessed as formation of cholesteryl [14C]-oleate […]
T3 sequence (O75908 whole entry): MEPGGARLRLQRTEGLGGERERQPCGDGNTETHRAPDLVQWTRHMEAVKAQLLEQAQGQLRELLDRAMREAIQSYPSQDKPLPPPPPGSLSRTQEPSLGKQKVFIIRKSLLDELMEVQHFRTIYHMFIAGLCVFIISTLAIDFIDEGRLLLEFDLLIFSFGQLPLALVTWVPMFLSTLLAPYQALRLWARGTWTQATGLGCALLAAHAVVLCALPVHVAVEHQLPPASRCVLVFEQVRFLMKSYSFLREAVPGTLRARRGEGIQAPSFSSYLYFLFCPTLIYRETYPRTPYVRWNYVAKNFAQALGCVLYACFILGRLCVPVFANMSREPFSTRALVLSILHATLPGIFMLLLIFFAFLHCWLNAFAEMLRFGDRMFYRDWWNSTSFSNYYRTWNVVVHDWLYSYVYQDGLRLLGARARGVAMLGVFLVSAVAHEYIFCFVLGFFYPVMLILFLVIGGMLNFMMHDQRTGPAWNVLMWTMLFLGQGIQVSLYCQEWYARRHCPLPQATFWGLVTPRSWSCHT

[27] = target: T4, Sterol O-acyltransferase 2 (Homo sapiens) (UniProt O75908); experiment: as §10
T4 sequence (whole entry): T3 sequence (O75908 whole entry)

CHO [28] = experiment: Antihyperlipidemic activity in CHO cells overexpressing human ACAT1 assessed as inhibition of [3H]-cholesterol ester accumulation after 24 hrs by radioscanner analysis in presence of [3H]-oleate-conjugated BSA; assay type: functional, cell-based; settings: Cricetulus griseus; method in brief: as §7
[29] = target: T3, Sterol O-acyltransferase 2; experiment: Inhibition of macrophage ACAT2 (unknown origin)
[30] = target: T1, Sterol O-acyltransferase 1; experiment: Inhibition of ACAT1 (unknown origin)
[31] = target: T3, Sterol O-acyltransferase 2; experiment: Inhibition of ACAT2 in human MDM assessed as inhibition of acetylated LDL-induced cholesterol ester accumulation after 1 hr by HPLC analysis
[32] = target: T1, Sterol O-acyltransferase 1
[33] = Inhibition of microsomal ACAT in cholesterol-fed JW rabbit intestine using [14C]oleoyl-CoA as substrate incubated for 5 mins prior to substrate addition measured after 5 to 10 mins by liquid scintillation counting analysis; assay type: microsomes, Oryctolagus cuniculus

O=CC1=C[C@@]2(O)CC/C=C\CCCCN3CC[C@@H]1[C@]1(C[C@@H]4/C=C\CCCCN4[C@H]12)C3
inhibition (MDM [1]): Active

CCCCCCCCCN(CC(C)(C)C)C(=O)N[C@H]1CCCC[C@@H]1OC(=O)CCNC(=O)[C@@H]1OC(C)(C)OCC1(C)C
IC50 [2]: 0.032 µM

Oc1ccc2[nH]c3c(C4=C[C@@]5(O)CC/C=C\CCCCN6CCC4[C@]4(C[C@@H]7/C=C\CCCCN7[C@H]45)C6)nccc3c2c1 (some centres undefined)
inhibition (MDM [1]): Active

c1ccc2c(c1)[nH]c1cnccc12
inhibition (MDM [1]): Active

O[C@H]1/C=C/C[C@]2(O)C=C(c3nccc4c3[nH]c3ccccc34)[C@@H]3CCN(CCCC1)C[C@@]31C[C@@H]3/C=C\CCCCN3[C@H]12
inhibition (MDM [1]): Active

O=C1CCCN2[C@@H]3[C@@]45CN6CCCC/C=C\CC[C@@]3(C=C(c3nccc7c3[nH]c3ccccc37)[C@@H]4CC6)O[C@]2(CC1)C5
inhibition (MDM [1]): Active

O[C@]12C=C(c3nccc4c3[nH]c3ccccc34)[C@@H]3CCN(CCCC/C=C\CC1)C[C@@]31C[C@@H]3/C=C\CCCCN3[C@H]12 [MANZAMINE A]
inhibition [3]: Dose-dependent effect | IC50 [4]: 6.2 µM | inhibition (MDM [5]): Active | Activity (Mus musculus [6]): 50% | inhibition (MDM [1]): Active | Activity [7]: Toxic | Activity (MDM [8]): inactive | Activity (Mus musculus [9]): 40% | Activity (MDM [10]): inactive | inhibition (MDM [11]): Dose-dependent effect | IC50 [12]: 4.1 µM | Activity [13]: Toxic | inhibition (Mus musculus [14]): Dose-dependent effect | IC50 [15]: 5.8 µM | Activity (Mus musculus [16]): 40% | inhibition [17]: Dose-dependent effect | IC50 [18]: 6.4 µM | Activity [19]: Toxic | Activity (Mus musculus [20]): 20% | Activity (MDM [21]): inactive | inhibition (CHO [22]): Dose-dependent effect | Activity (Mus musculus [23]): 45% | inhibition [24]: Dose-dependent effect | IC50 [25]: 6.2 µM | IC50 [26]: 4.8 µM | inhibition [27]: Dose-dependent effect | inhibition (CHO [28]): Dose-dependent effect

CCCCCCCCN1CCc2c(C)c(CC(=O)O)c(C)c(NC(=O)C(C)(C)C)c21 [PACTIMIBE]
IC50 [29]: 3 µM | IC50 [30]: 4.9 µM

CC(C)c1cc(C(C)C)c(CC(=O)NS(=O)(=O)Oc2c(C(C)C)cccc2C(C)C)c(C(C)C)c1 [AVASIMIBE]
IC50 [31]: 9.2 µM | IC50 [32]: 23.5 µM

Oc1cccc2c1[nH]c1c(C3=C[C@@]4(O)CC/C=C\CCCCN5CC[C@@H]3[C@]3(CC6/C=C\CCCCN6[C@H]34)C5)nccc12 (some centres undefined)
inhibition (MDM [1]): Active

CN(C)c1ccc(NC(=O)N(C[C@H]2CC[C@H](CN(C(=O)Nc3ccc(N(C)C)cc3)C3CCCCC3)CC2)C2CCCCC2)cc1
IC50 [33]: 0.0076 µM
